Measurements as given in ChEMBL document CHEMBL5096213 (Bioorg Med Chem, 2022).

How the values were obtained:
[1] = Cytotoxicity against African green monkey Vero cells assessed as cell viability at 1.5 mM incubated for 24 hrs by XTT assay; type: toxicity, cell-based; conditions: chlorocebus sabaeus, read-out: Activity
Procedure, shortened: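 Vero cells in EMEM with 10% FBS and penicillin/streptomycin were seeded at 500–1000 cells/well. They were dosed from DMSO stocks (final DMSO 0.5%) over 20 μM to 1.5 mM and incubated 24 h at 37 °C, 10% CO2. XTT was added 2 h before read-out at 450 nm, with 660 nm background. Viability was blank-subtracted and normalized to DMSO-only wells as 100%. Values are the mean of two technical replicates.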

[2] = Binding affinity to Mycobacterium tuberculosis PanD assessed as dissociation constant by isothermal titration calorimetry
Procedure, shortened: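 ITC at 20 °C, 100 μM Mtb PanD titrated with 2 mM ligand, after desalting into 50 mM Tris pH 7.5. Buffer-versus-compound heats subtracted. KD obtained by least-squares fit of the binding isotherm to a single-site model.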

[3] = system: Mycobacterium tuberculosis; assay: Binding affinity to Mycobacterium tuberculosis PanD assessed as change in entropy by isothermal titration calorimetry
Procedure, shortened: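 Mtb PanD (100 μM) in 50 mM Tris pH 7.5 titrated with 2 mM ligand by ITC at 20 °C. Buffer-versus-compound control heats subtracted. Isotherm fitted by least squares to a single-site binding model, which yields the thermodynamic parameters.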

Compound | viability at 24 h, 1500 µM [1] [%] | Kd [2] [µM] | TdeltaS [3] [kcal/mol]
CCCNc1nccnc1C(=O)O | 50 | 7 | -5.7
CC(C)Nc1nccnc1C(=O)O | 50 | > 100 | –
Nc1cnc(C(=O)O)cn1 | 50 | 37 | 0.6
O=C(O)c1cnccn1 [PYRAZINOIC ACID] | – | – | 3
Nc1nccnc1C(=O)O | 50 | 40 | -0.7
O=C(O)c1nccnc1Nc1ccccc1 | – | 47 | -2.5
O=C(O)c1nccnc1NCc1ccccc1 | 50 | – | –
